Results on 18 compounds are retold here after PubChem BioAssay.

Structures are written as SMILES. Calls of active or inactive are those of the source.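 The calls were made as follows: active = duplicate-averaged activation above buffer control mean plus 5 SD of those controls; inactive = the rest.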

The nature of this assay: nonspecific flux increase, KCNQ1-free cells – parental CHO cells, counter-screen for KCNQ1 potentiator project (AID 493006).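 As to activation: fluorescence ratio of max minus min over baseline after K+ and Tl+ depolarization.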 As to conditions: parental CHO-K1 cells, FluxOR thallium flux, at 10 µM; active compounds read high. Summed up:
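Benchmarks – buffer and R-L3 controls · Assay system – untransfected host CHO-K1 cells with FluxOR thallium dye · Measure – fluorescence change ratio scaled 0% buffer, 100% R-L3 · Technique – kinetic thallium-flux fluorescence · Timing – overnight 37 °C plating, 90 min RT dye, 20 min compound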
For `O=C(ONC1=NCCCCC1)c1ccc(Cl)cc1`, the outcome was inactive.

For the compound `Cc1ccc(/C=C/C(=O)C2C(=O)c3ccccc3C2=O)cc1`, the activation is 227% (active).

As for `COc1cccc2sc(NNC(=O)C3COc4ccccc4O3)nc12` (stereo not drawn), the result was inactive.

As for `O=S(=O)(CC(CN1CCCC1)N1CCCC1)c1ccc2ccccc2c1` (stereo not drawn), the outcome was inactive.

For the compound `Cc1nc(NCCc2cnc[nH]2)c2oc3ccccc3c2n1`, the outcome was inactive.

Take `C/C(=N\NC(=S)Nc1cccc(C)c1)c1ccco1`: the result was inactive.

For `C#CC1(NC(=O)NCCCC)CCCCC1`, the outcome was inactive.

Take `CC(C)(C)C1(O)CC(C(F)(F)F)=NN1C(=O)Cc1ccc([N+](=O)[O-])cc1` (stereo not drawn): the result was inactive.

On to `CN(C)CC(CCCCC(CN(C)C)C(=O)c1ccccc1)C(=O)c1ccccc1` (stereo not drawn), for which the outcome was inactive.

Take `Cn1ccnc1C(OC(=O)c1ccc(Cl)cc1)C(F)(F)F` (stereo not drawn): the result was inactive.

Turning to `COC(=O)C1=NN(C(=O)c2ccc(Cl)cc2)C(O)(c2ccccc2)C1` (stereo not drawn), the activation is 426% (active).

Turning to `C=CCn1c(O)c(N=NC(=S)Nc2cccc(OC)c2)c2ccccc21`, the activation is 186% (active).

Regarding `Cc1ccc(C)c(N2CCN(C(=O)CCS(=O)(=O)c3ccc4c(c3)NC(=O)CO4)CC2)c1`, the result was inactive.

Consider `COC(=O)CSc1nc(N)c2c3c(sc2n1)C(c1ccccc1)SC(c1ccccc1)C3` (stereo not drawn), for which the result was inactive.

On to `CC(=O)c1c(C)[nH]c(C(=O)Nc2cccc(C(F)(F)F)c2)c1C`, for which the outcome was inactive.

Regarding `O=C(Nc1ccc2[nH]c(=S)sc2c1)Nc1ccccc1F`, the activation is 150% (active).

Turning to `Cc1noc(C)c1CSc1ncnc2sc(C)c(C)c12`, the outcome was inactive.

Regarding `Cc1ccc2nc(SCC(=O)N3CCN(C(=O)c4ccco4)CC3)[nH]c2c1`, the result was inactive.
